A selection: hits, their analogues and other compounds. The true share with any hit is near 3.5%.
RGS4 inh – inhibitors of human RGS4; P49798; HEK293 M3R/RGS4 inducible, Fluo-4 calcium flux; active compounds read high; triggered by carbachol at its EC20; B-score at 10 µM; 310,000 compounds, 0.45% hits;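 active means B-score, a plate-corrected calcium signal, over three deviations above library mean, with baseline fluorescence within five deviations of library mean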;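 further: RGS4 expression induced by doxycycline in cells with stable M3 receptor; B-score is computed from the integrated fluorescence ratio over baseline after carbachol; higher B-score means a larger calcium signal and so more RGS4 inhibition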
Target sequence (P49798 whole entry, looked up): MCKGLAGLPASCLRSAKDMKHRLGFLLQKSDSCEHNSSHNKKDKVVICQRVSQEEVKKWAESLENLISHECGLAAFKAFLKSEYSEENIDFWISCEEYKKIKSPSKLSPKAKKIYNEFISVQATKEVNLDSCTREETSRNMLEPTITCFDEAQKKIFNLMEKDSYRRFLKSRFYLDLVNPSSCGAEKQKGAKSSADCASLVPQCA
MrgX1 PAM – human MrgX1 positive allosteric modulation, primary screen; MrgX1-HEK293, Fluo-4 calcium flux, FDSS; active compounds read high; AID 588675; B-score at 10 µM; Q96LB2; 310,000 compounds, 0.63% hits;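 active means plate-corrected calcium response at least 3 library SD above typical, normal starting fluorescence, not activating the receptor alone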;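 further: compound read alongside a low EC10 to EC30 dose of BAM8-22 agonist; peak minus trough fluorescence over baseline measured at the second addition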
Target sequence (Q96LB2 whole entry, looked up): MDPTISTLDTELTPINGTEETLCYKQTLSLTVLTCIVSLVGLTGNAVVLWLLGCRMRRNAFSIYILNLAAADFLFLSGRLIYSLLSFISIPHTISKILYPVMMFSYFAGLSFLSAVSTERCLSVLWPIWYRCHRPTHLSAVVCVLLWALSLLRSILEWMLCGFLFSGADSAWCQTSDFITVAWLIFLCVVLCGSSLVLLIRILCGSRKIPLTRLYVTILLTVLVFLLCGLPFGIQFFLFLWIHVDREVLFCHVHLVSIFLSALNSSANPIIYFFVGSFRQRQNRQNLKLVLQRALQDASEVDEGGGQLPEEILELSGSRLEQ
RGS4 act – RGS4 potentiation or activation; HEK293 M3R/inducible RGS4, carbachol calcium flux Fluo4; active compounds read low; B-score at 10 µM; 310,000 compounds, 0.92% hits; AID 463111;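 active means B-score of the integrated calcium signal more than 4 SD below the library mean, with starting fluorescence not abnormally high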;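 further: negative B-score means reduced calcium response which marks RGS4 activation or potentiation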
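Test system: HEK293 cells with stable M3R and inducible RGS4; also added: carbachol at ECmax as muscarinic agonist stimulus; schedule: dye loading 30 min 37 °C, buffer rest 30 min RT; technique: kinetic calcium fluorescence imaging with Fluo4-AM dye, 2 µM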
MrgX1 ag – activates human MrgX1 receptor signaling | MrgX1-HEK293 cells, Fluo-4 calcium fluorescence, agonist mode; active compounds read high | 310,000 compounds, 0.44% hits | AID 588627 | B-score at 10 µM | Q96LB2;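 active means calcium response B-score plate-corrected fluorescence ratio at least 3 library SD, with starting fluorescence B-score inside 5 SD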
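Test system: HEK293 cells stably expressing human MrgX1 receptor; amount: 15,000 cells per well; doses: compound delivered in addition one of three; times: overnight plating before 1 h dye loading; detection: Fluo-4 NW calcium-flux fluorescence, kinetic read; read-out basis: B-scored fluorescence response ratio; controls: positive and negative controls per plate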
MrgX1 antagonist – blocks BAM8-22 activation of human MrgX1 receptor; B-score at 10 µM; AID 588676; 310,000 compounds, 1.3% hits; MRGX1-HEK293 calcium flux, Fluo-4, BAM8-22 antagonism; active compounds read low; Q96LB2;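 active means calcium-response B-score plate-corrected more than 3 library SD below zero, starting fluorescence within 5 deviations, no agonist response on first addition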;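 further: peak minus trough fluorescence over baseline after final BAM8-22 challenge near maximal dose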
MrgX1 ant reconf – confirmation of human MrgX1 receptor antagonists; shares compounds with MrgX1 antagonist; MrgX1-HEK293, BAM8-22 calcium flux, Fluo-4; active compounds read low; remaining BAM8-22 calcium response % of control (active compounds read low), % at 10 µM; 2,300 compounds, 19% hits; AID 602420;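 active means remaining agonist calcium response no higher than 100% minus 3 SD of agonist-only control wells, with starting fluorescence near control levels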;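 further: agonist BAM8-22 given at a near maximal EC90 to ECmax level; peak minus minimum fluorescence divided by baseline after agonist addition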
HEK293 Ca flux – counter-screen for MrgX1 antagonists: effect in parental HEK293 cells; shares compounds with MrgX1 antagonist; Fluo-4 calcium fluorescence, FDSS; fluorescence ratio F(max-min)/F0 at 10 µM; 4,000 compounds, 2% hits; AID 624111;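 active means duplicate-averaged calcium fluorescence ratio at least three times the standard deviation of buffer wells, a nonspecific response in parental cells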
HEK293 Ca counter – activity in parental HEK293 cells without MrgX1. shares compounds with MrgX1 antagonist. parental HEK293 calcium flux, Fluo-4 fluorescence ratio; active compounds read high. fluorescence ratio F(max-min)/F0 at 10 µM. 4,000 compounds, 0.4% hits;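 active means calcium fluorescence ratio, averaged over duplicates, at least 3 SD of the buffer-well ratio, meaning a nonspecific response in receptor-free cells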;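 further: untransfected parental HEK293 lacking MrgX1 used as counterscreen for MrgX1 allosteric activators; fluorescence change taken during the second addition on a kinetic imager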
HEK293 Ca cntr2 – activity in parental HEK293 cells lacking MrgX1 receptor; 4,000 compounds, 8.7% hits; AID 624115; Fluo-4 calcium fluorescence (FDSS); active compounds read high; fluorescence ratio F(max-min)/F0 at 10 µM; shares compounds with MrgX1 antagonist;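 active means calcium fluorescence ratio at least three times the spread of buffer wells, meaning a non-specific response in parental cells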
* = called active by the depositor.

Results for C/C(=N\NC(=O)C(O)c1ccccc1)c1ccc(Br)s1 (stereo not given) ?
RGS4 inh: inactive; MrgX1 PAM: inactive; RGS4 act: inactive; MrgX1 ag: inactive; MrgX1 antagonist: inactive

How did O=C(CCSc1ccccc1)NC(=O)COC(=O)C1CCCCC1 do in these assays?
RGS4 inh: inactive; MrgX1 PAM: inactive; RGS4 act: inactive; MrgX1 ag: inactive; MrgX1 antagonist: -4.6*; MrgX1 ant reconf: inactive; HEK293 Ca flux: inactive; HEK293 Ca counter: inactive; HEK293 Ca cntr2: inactive

How did O=C(O)CCCC(=O)Nc1ccccc1C(=O)N1CCCC1 do in these assays?
RGS4 inh: inactive; MrgX1 PAM: inactive; RGS4 act: inactive; MrgX1 ag: inactive; MrgX1 antagonist: -5.5*; MrgX1 ant reconf: inactive; HEK293 Ca flux: inactive; HEK293 Ca counter: inactive; HEK293 Ca cntr2: inactive

What do the screens show for `CC(C)N(Cc1nccn1C)C(=O)CC1C(=O)NCCN1Cc1ccc(F)c(F)c1` (stereo not given)?
RGS4 inh: inactive; MrgX1 PAM: inactive; RGS4 act: inactive; MrgX1 ag: inactive; MrgX1 antagonist: -6.5*; MrgX1 ant reconf: 72%*; HEK293 Ca flux: inactive; HEK293 Ca counter: inactive; HEK293 Ca cntr2: inactive

How did CCCCOC(=O)Cn1c(=O)n(CC(=O)OCCCC)c2ccccc21 do in these assays?
RGS4 inh: inactive; MrgX1 PAM: inactive; RGS4 act: inactive; MrgX1 ag: inactive; MrgX1 antagonist: inactive

How did Cc1cnc(C(=O)N2CCCC(N3CCN(c4cccc(C(F)(F)F)c4)CC3)C2)cn1 (stereo not given) do in these assays?
RGS4 inh: inactive; MrgX1 PAM: inactive; RGS4 act: inactive; MrgX1 ag: inactive; MrgX1 antagonist: inactive

Results for O=c1c2ccccc2ncn1-c1ccc([N+](=O)[O-])cc1Cl ?
RGS4 inh: inactive; MrgX1 PAM: inactive; RGS4 act: inactive; MrgX1 ag: inactive; MrgX1 antagonist: inactive

What do the screens show for `Cc1cc2c(C)nc3ccccc3c2o1`?
RGS4 inh: inactive; MrgX1 PAM: inactive; RGS4 act: inactive; MrgX1 ag: inactive; MrgX1 antagonist: -4.7*; MrgX1 ant reconf: inactive; HEK293 Ca flux: inactive; HEK293 Ca counter: inactive; HEK293 Ca cntr2: inactive

How did CCN1c2ccccc2-c2nc3ccccc3n2C1c1cccs1 (stereo not given) do in these assays?
RGS4 inh: inactive; MrgX1 PAM: inactive; RGS4 act: inactive; MrgX1 ag: inactive; MrgX1 antagonist: -6.1*; MrgX1 ant reconf: inactive; HEK293 Ca flux: inactive; HEK293 Ca counter: inactive; HEK293 Ca cntr2: inactive

Results for Cc1nc(Cc2nnc(SC(C)C(=O)Nc3cccc(C#N)c3)o2)cs1 (stereo not given) ?
RGS4 inh: inactive; MrgX1 PAM: inactive; RGS4 act: inactive; MrgX1 ag: inactive; MrgX1 antagonist: -5.9*; MrgX1 ant reconf: inactive; HEK293 Ca flux: inactive; HEK293 Ca counter: inactive; HEK293 Ca cntr2: inactive

Results for COc1ccc(COC(=O)c2ccc(S(=O)(=O)N3CCC(C)CC3)cc2)cc1 ?
RGS4 inh: inactive; MrgX1 PAM: inactive; RGS4 act: inactive; MrgX1 ag: inactive; MrgX1 antagonist: -6.8*; MrgX1 ant reconf: inactive; HEK293 Ca flux: inactive; HEK293 Ca counter: inactive; HEK293 Ca cntr2: inactive

Screening results: PubChem, Johns Hopkins Ion Channel Center
